Assay results: ChEMBL document CHEMBL1138850, “Synthesis of 2-methyl-3-indolylacetic derivatives as anti-inflammatory agents that inhibit preferentially cyclooxygenase 1 without gastric damage” (2006)
Activity calls are given as the source filed them. No cut-off for these calls is given here.

Legend:
[1] = target: T1, Prostaglandin G/H synthase 1 (Mus musculus) (UniProt P22437); experiment: Activity at COX1 assessed as inhibition of arachidonic acid-induced PGE2 production in J774 cells at 10 uM; type: cell-based
T1 sequence (whole entry): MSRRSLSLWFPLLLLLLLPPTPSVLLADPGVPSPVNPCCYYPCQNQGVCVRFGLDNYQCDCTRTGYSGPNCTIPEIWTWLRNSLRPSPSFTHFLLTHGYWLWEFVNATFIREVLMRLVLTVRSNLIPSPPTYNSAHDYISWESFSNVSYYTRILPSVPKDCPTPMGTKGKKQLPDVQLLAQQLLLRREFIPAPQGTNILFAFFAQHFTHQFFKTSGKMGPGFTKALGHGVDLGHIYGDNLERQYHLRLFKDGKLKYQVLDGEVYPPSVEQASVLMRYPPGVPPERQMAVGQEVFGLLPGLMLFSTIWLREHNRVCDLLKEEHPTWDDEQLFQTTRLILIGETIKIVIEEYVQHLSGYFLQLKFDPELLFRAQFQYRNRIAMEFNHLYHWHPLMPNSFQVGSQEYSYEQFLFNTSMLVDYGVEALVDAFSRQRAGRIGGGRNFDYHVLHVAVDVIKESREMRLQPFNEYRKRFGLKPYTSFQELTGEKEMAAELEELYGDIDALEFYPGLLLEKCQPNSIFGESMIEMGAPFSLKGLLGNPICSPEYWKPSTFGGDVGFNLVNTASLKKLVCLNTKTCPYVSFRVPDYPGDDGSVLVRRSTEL
Procedure, shortened: (§1)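 Murine J774 macrophages were grown in DMEM with 10% FBS, adhered for 2 h at 37 °C, then switched to serum-free medium. Cells were pretreated with compound (0.01-100 µM, ethanol vehicle) for 15 min, then given 15 µM arachidonic acid for 30 min at 37 °C. Supernatant PGE2 was measured by radioimmunoassay. Triplicate wells; % inhibition vs control, mean of three experiments.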

[2] = target: T1, Prostaglandin G/H synthase 1 (Mus musculus); experiment: Activity at COX1 assessed as inhibition of arachidonic acid-induced PGE2 production in J774 cells at 0.1 uM; type: cell-based; procedure, shortened: as §1
[3] = target: T1, Prostaglandin G/H synthase 1 (Mus musculus); experiment: Activity at COX1 assessed as inhibition of arachidonic acid-induced PGE2 production in J774 cells at 0.01 uM; type: cell-based; procedure, shortened: as §1
[4] = target: T1, Prostaglandin G/H synthase 1 (Mus musculus); experiment: Activity at COX1 assessed as inhibition of arachidonic acid-induced PGE2 production in J774 cells at 1 uM; type: cell-based; procedure, shortened: as §1
[5] = target: T1, Prostaglandin G/H synthase 1 (Mus musculus); experiment: Activity at COX1 assessed as inhibition of arachidonic acid-induced PGE2 production in J774 cells at 100 uM; type: cell-based; procedure, shortened: as §1
[6] = target: T1, Prostaglandin G/H synthase 1 (Mus musculus); experiment: Activity at COX1 assessed as inhibition of arachidonic acid-induced PGE2 production in J774 cells; type: cell-based; procedure, shortened: as §1
Mus musculus [7] = experiment: Antiinflammatory activity in carrageenan-induced mouse paw edema; type: functional, organism-based
Procedure, shortened: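 Mice (18-20 g), lightly anesthetized with enflurane, were dosed 1 h before subplantar 1% carrageenan in the left footpad. Paw volume was read by hydroplethysmometer before injection and at 2, 4, 6, 24, 48 and 72 h. Edema was taken as the increase over basal volume.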

Rattus norvegicus = experiment: Gastric damage in rat at 100 mg/kg, po by GI damage assay; type: functional
Procedure, shortened: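 Rats (120-140 g) were fasted 18 h with water allowed, then dosed orally at 100 mg/kg; a vehicle group was included, six rats per group. After 5 h, stomachs were excised under pentobarbital. A blinded observer summed lesion lengths in mm per stomach. Analysis: Kruskal-Wallis with Dunn's post-test.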

[8] = target: T2, Prostaglandin G/H synthase 2 (Mus musculus) (UniProt Q05769); experiment: Activity at COX2 assessed as inhibition of arachidonic acid-induced PGE2 production in LPS-stimulated J774 cells at 100 uM; type: cell-based
T2 sequence (whole entry): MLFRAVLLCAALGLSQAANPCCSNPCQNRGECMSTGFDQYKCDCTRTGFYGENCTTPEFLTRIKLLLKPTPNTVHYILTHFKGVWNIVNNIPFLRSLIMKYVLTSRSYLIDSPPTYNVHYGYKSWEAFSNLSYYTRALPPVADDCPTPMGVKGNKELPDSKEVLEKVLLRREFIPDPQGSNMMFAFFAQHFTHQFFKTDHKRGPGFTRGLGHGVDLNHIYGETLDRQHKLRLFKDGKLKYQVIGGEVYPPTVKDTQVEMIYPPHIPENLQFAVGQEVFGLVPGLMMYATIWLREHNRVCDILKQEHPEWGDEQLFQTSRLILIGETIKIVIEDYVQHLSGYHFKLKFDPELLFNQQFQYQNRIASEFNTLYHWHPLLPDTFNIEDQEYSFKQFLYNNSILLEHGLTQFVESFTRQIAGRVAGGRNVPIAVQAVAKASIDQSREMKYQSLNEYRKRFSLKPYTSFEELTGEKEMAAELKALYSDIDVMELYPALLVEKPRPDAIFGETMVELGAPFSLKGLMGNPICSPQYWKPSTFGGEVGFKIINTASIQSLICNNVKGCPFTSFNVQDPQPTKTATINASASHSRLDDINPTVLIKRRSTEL
Procedure, shortened: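 J774 cells were induced with S. typhosa LPS (10 µg/mL, 24 h) to express COX-2. Medium was replaced with fresh medium holding 15 µM arachidonic acid, with or without compound (0.01-100 µM, ethanol vehicle), for 30 min at 37 °C. Supernatant PGE2 was measured by radioimmunoassay. Triplicate wells; % inhibition vs control, mean of three experiments.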

Mus musculus [9] = organism: Mus musculus; experiment: Analgesic activity in mouse by formalin paw licking assay at 0-15 mins; type: functional, organism-based
Procedure, shortened: (§2)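 Mice (18-20 g) were dosed 1 h before intraplantar 5% formalin (10 µL), given under light enflurane anesthesia. A blinded observer scored paw licking in two phases: 0-15 min and 15-45 min.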

Mus musculus [10] = organism: Mus musculus; experiment: Analgesic activity in Swiss mouse by acetic acid-induced writhing test; type: functional, organism-based
Procedure, shortened: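 Male mice (25-30 g) received 0.6% acetic acid intraperitoneally and were caged singly. Writhes were counted over 15 min, starting from the first writhing movement.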

Mus musculus [11] = organism: Mus musculus; experiment: Analgesic activity in mouse by formalin paw licking assay at 15-45 mins; type: functional, organism-based; procedure, shortened: as §2

`CCOC(=O)Cc1c(C)n(C2CCN(C)CC2)c2ccc(OC(C)=O)cc12` was tested, and the Activity [1] was “inactive”, the Activity [2] was “inactive” and the Activity [3] was “inactive”. The Activity [4] was “inactive” and the Activity [5] was “inactive”.

With `Cc1c(CC(=O)O)c2cc(O)ccc2n1C1CCN(C)CC1` the Activity [1] was “inactive”, the Activity [2] was “inactive” and the Activity [3] was “inactive”. The Activity [4] was “inactive” and the Activity [5] was “inactive”.

In the case of `COc1ccc2c(c1)c(CC(=O)O)c(C)n2C(=O)c1ccc(Cl)cc1` [INDOMETHACIN], the inhibition [1] is reported as 75%, the Activity [6] is reported as “Dose-dependent effect” and the Activity (Mus musculus [7]) is reported as “Active”. It also gave an Activity (Rattus norvegicus) of 50 mm and an inhibition [5] of 88%.

For `CCOC(=O)Cc1c(C)n(C2CCN(C)CC2)c2ccc(OC)cc12`, the inhibition [1] was 37%, the Activity [6] was “Dose-dependent effect” and the Activity (Mus musculus [7]) was “Active”. The inhibition [8] was 24%, the Activity (Mus musculus [9]) was “inactive” and the Activity (Mus musculus [10]) was “Dose-dependent effect”. The Activity (Mus musculus [11]) was “Active”, the Activity (Rattus norvegicus) was 0.6 mm and the inhibition [5] was 58%.

For `COc1ccc2c(c1)c(CC(=O)O)c(C)n2C1CCN(C)CC1`, the inhibition [1] was 57%, the Activity [6] was “Dose-dependent effect” and the Activity (Mus musculus [7]) was “Active”. For the same compound, the Activity (Mus musculus [9]) was “inactive”, the Activity (Mus musculus [10]) was “Dose-dependent effect” and the Activity (Mus musculus [11]) was “Active”. For the same compound, the Activity (Rattus norvegicus) was “inactive” and the inhibition [5] was 64%.
